# Assay results from different studies.
# Protocols differ between the studies behind these lines.
# Target: cGMP-dependent protein kinase 2 (PRKG2, Homo sapiens, UniProt Q13237)
# Sequence (Q13237 1-762, as in one of the studies): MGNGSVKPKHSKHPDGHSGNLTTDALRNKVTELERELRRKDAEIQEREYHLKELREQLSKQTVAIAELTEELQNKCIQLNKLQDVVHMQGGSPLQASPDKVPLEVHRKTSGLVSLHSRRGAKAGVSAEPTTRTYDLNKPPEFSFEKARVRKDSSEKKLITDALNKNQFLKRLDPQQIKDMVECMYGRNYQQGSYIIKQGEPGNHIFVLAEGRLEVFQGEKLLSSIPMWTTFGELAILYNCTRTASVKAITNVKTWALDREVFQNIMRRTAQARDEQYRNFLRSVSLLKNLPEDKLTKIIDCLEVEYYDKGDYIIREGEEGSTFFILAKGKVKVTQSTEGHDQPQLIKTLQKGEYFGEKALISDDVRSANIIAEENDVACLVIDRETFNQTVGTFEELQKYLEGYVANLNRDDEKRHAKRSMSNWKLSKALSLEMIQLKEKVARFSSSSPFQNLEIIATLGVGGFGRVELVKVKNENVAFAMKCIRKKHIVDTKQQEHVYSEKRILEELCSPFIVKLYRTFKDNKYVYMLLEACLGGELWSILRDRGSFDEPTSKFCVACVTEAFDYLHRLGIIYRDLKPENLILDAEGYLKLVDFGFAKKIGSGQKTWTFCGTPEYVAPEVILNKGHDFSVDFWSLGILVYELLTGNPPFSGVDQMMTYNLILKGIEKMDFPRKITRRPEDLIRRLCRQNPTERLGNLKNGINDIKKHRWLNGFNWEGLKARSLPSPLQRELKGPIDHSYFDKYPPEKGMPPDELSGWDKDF
SMILES,test,setting,remaining binding [%]
c1cncc(-c2cccc(Nc3nccc(NC4CCCCC4)n3)c2)c1,"binding, competition with immobilised ligand",10 µM,74
Cc1cnn2ncc(-c3ccnc(N(C)C)n3)c2c1,binding,1 µM,98
C=CC(=O)N1CCC(C(=O)NCC(=O)N2CCN(c3nc(-c4cnc(N)nc4C(F)F)nc(N4CCOCC4)n3)CC2)CC1,"binding, competition with immobilised ligand",1 µM,69
O=C(NCCCN1CCOCC1)c1ccc(Nc2ncc(Cl)c(-c3ccc(Cl)s3)n2)cc1,"binding, competition with immobilised ligand",1 µM,54
CC1CCCN1c1nccc(-c2cnn3ncccc23)n1 (stereo not shown),binding,1 µM,97
O=C1NC(c2ccccn2)Sc2ccccc21 (stereo not shown),"cell-free assay, competition with immobilised ligand",1 µM,90
CN(C)c1ncc(F)c(-c2cnn3ncccc23)n1,binding,1 µM,100
O=C(O)c1cc(-c2ccc(C3CCNCC3)cc2)c2ccc(-c3ccc(C(F)(F)F)cc3)cc2c1,"cell-free assay, competition with immobilised ligand",1 µM,79
N[C@@H]1CCN(c2nccc(-c3cnn4ncccc34)n2)C1,binding,1 µM,100
CCC(=O)N[C@H]1CC[C@@H](C(=O)N(C)c2ccc(-c3nc4ccccc4o3)cc2)C1,"cell-free assay, competition with immobilised ligand",1 µM,100
FC(F)(F)Oc1cccc(-c2cnc3ccc(-c4ccncc4)nn23)c1,"cell-free assay, competition with immobilised ligand",5 µM,88
O=C(c1ccc(Nc2nccc(-c3cc4ccccc4s3)n2)cc1)N1CCC(N2CCCC2)CC1,"binding, competition with immobilised ligand",1 µM,33
COc1ccnn2ncc(-c3ccnc(N(C)C)n3)c12,binding,1 µM,100
O=C(NCC1CCOCC1)c1n[nH]cc1NC(=O)c1c(F)cccc1F,"binding, competition with immobilised ligand",1 µM,88
Nc1cnc(N2CCc3cc(S(=O)(=O)Nc4c(F)cc(Cl)cc4F)cc(N4CCCC4=O)c32)nc1,"cell-free assay, competition with immobilised ligand",1 µM,84
O=C(c1ccc(Nc2ncc(Cl)c(-c3ccc(Cl)s3)n2)cc1)N1CCC(N2CCCC2)CC1,"binding, competition with immobilised ligand",1 µM,42
Cn1nc(C(=O)NCc2ccc(C(=O)O)cc2)cc1-c1ccc2[nH]ccc2c1,"cell-free assay, competition with immobilised ligand",0.1 µM,78
COc1cnc(Nc2cccc(S(N)(=O)=O)c2)nc1N1CCN(c2ccccc2)C(=O)C1,"binding, competition with immobilised ligand",1 µM,100
CN(C)c1nccc(-c2cnc3ncccn23)n1,binding,1 µM,69
CO[C@@H](C)c1c(Nc2ccc([C@H](N(C)C(=O)C3CCS(=O)(=O)CC3)C(F)(F)F)cc2)cnc2cc(Cl)nn12,"cell-free assay, competition with immobilised ligand",1 µM,100
C[C@@H]1CCN(c2nccc(-c3cnn4ncccc34)n2)C1,binding,1 µM,81
CNC(=O)[C@@H]1CC[C@@H](n2c(-c3ccc4cnccc4c3)nc3ccc(C(=O)NCc4cccc(C(N)=O)c4)cc32)C1,"binding, competition with immobilised ligand",1 µM,100
